Source: PubChem BioAssay
This is a sample that favours compounds with a hit; in the whole collection about 4.4% have one here.
AI-2 QS modul: Vibrio harveyi AI-2 quorum sensing modulation. activity change, % at 7.5 µM. AID 2094. Vibrio harveyi JMH597 AI-2 luminescence/OD600 ratio, 9 h; stronger effect = lower value; strain lacks LuxN and CqsS sensors; 0 = neutral-control median. hit rate 0.4% among 300,000; in the data active = activity change below about -75%, passing the limit was not always enough; inconclusive = no clear call, values can overlap the other calls;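 note: luminescence divided by OD600 gain over 9 h not by final OD600 alone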
TbMetRS inhib: blocks T. brucei methionyl-tRNA synthetase activity | purified T. brucei MetRS, ATP depletion, Kinase-Glo luminescence | inhibition, % at 11.9 µM | hit rate 0.4% among 360,000 | AID 624268;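 active = inhibition above a per-plate cutoff of the control wells' mean inhibition plus 3 SD, cut at about 5.5% in these data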;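 note: 0% = DMSO wells median and 100% = median of wells with control inhibitor compound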
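Test system: purified T. brucei MetRS enzyme. Also added: ATP, methionine and E. coli bulk tRNA substrates. Compound: 11.9 µM single point. Schedule: 15 min enzyme-compound preincubation, 2 h reaction, 10 min detection, 25 °C. Signal: luciferase luminescence of residual ATP, Kinase-Glo. Evaluation: percent inhibition versus plate control medians. Controls: DMSO wells, low control.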
bovine MsrA act: activates bovine MsrA enzyme; purified bovine MsrA, absorbance read-out; activation, % at 10.6 µM; hit rate 0.3% among 360,000; in the data active = activation above about 7.5%;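 note: 0% = vehicle and 100% = reference activator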
MsrA inhibitor: inhibitors of bovine MsrA | AID 651718 | purified bovine MsrA, absorbance read-out | hit rate 0.75% among 360,000 | inhibition, % at 15.5 µM; in the data active = inhibition above about 4.5%;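 note: 0% = vehicle wells with enzyme and 100% = reference inhibitor wells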
AHR activator: human AHR activation; activation, % at 5 µM; hit rate 2.5% among 320,000; AID 2796; AHR-responsive luciferase reporter cells, luminescence; in the data active = activation above about 47%;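 note: 0% = vehicle wells and 100% = reference agonist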
HTR2A ag: activates the mouse 5-HT2A serotonin receptor | CHO-K1 mHTR2A beta-arrestin complementation, luminescence; percent of 30 µM serotonin response | activation, % at 7.6 µM | hit rate 0.66% among 360,000 | AID 624169 | P35363;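 active = activation above a run cutoff, the mean activation of all tested compounds plus 3 SD, cut at about 14% in these data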;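 note: 0% = plate median of compound wells and 100% = 30 µM serotonin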
Target sequence (P35363 whole entry, looked up): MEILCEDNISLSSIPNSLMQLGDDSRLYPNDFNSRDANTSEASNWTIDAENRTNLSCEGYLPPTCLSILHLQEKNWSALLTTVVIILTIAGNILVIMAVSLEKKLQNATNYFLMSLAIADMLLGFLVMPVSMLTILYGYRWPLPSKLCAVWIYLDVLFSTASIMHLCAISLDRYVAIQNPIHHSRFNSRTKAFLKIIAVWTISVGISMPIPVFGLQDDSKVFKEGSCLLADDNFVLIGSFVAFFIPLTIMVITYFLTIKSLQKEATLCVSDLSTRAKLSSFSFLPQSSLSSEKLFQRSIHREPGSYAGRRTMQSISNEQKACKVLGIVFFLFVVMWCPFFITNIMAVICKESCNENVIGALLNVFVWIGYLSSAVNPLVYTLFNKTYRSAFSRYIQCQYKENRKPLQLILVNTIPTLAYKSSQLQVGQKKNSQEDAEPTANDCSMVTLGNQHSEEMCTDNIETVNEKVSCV
JMH597 growth: retest Vibrio harveyi JMH597 growth inhibition; hit rate 1% among 750; OD600 absorbance, 9 h; lacks LuxN and CqsS sensors; growth inhibition, % at 7.5 µM; shares compounds with AI-2 QS modul;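 active = every replicate shows growth inhibition above 50%; inconclusive = at least half, but not all, replicates pass that cutoff; inactive = fewer than half of replicates pass it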
BB721 const-QS lum: retest counter-screen: BB721 constitutive quorum sensing luminescence decrease. AID 2727. inhibition, % at 7.5 µM. shares compounds with AI-2 QS modul. hit rate 95% among 750. Vibrio harveyi BB721 luminescence, 9 h;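 active = inhibition above about 80% in every replicate, not just on average, limit read from the data; inconclusive = at least half of replicates past the limit, but not all; inactive = fewer than half of replicates past the limit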
BB721 growth: retest Vibrio harveyi BB721 growth inhibition; hit rate 3% among 750; growth inhibition, % at 7.5 µM; shares compounds with AI-2 QS modul; OD600 absorbance, 9 h; AID 2728;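 active = every replicate shows growth inhibition above 50%; inconclusive = at least half but not all replicates above 50% inhibition; inactive = under half of replicates above 50% inhibition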
JMH597 AI-2 mod: Vibrio harveyi AI-2 signaling luminescence modulation – JMH597 strain, confirmation | hit rate 97% among 750 | shares compounds with AI-2 QS modul | Vibrio harveyi JMH597 AI-2 quorum sensing luminescence, 9 h; luxN and CqsS knockout, AI-2 only | AID 2736 | inhibition, % at 7.5 µM;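 active = every replicate shows more than 75% inhibition of signal versus neutral control wells; inconclusive = half to three quarters of replicates exceed 75% inhibition; inactive = fewer than half of replicates exceed 75% inhibition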
Starred values were filed as active, the others as inactive.

`CC(=O)Nc1ccc(NC(=O)C(C)OC(=O)CNC(=O)c2cccs2)cc1` (stereo not drawn) gave AI-2 QS modul 29, TbMetRS inhib 0, bovine MsrA act -2, MsrA inhibitor 1, AHR activator -3 and HTR2A ag 0.
`Cc1cccc2c1-c1sc(C(=O)Nc3cccnc3)cc1CO2` gave AI-2 QS modul 3, TbMetRS inhib 0, bovine MsrA act -3, MsrA inhibitor 1, AHR activator 15 and HTR2A ag -9.
`Cc1ccc(C2(C)NC(=O)N(CC(=O)Nc3ccc4c(c3)CCC4)C2=O)cc1` (stereo not drawn) gave TbMetRS inhib 0, bovine MsrA act -5, MsrA inhibitor 0, AHR activator 3 and HTR2A ag -2.
Screening CCc1nn(CC(=O)NCCC(C)C)c(=O)c2cc3c(OC)cccc3n12 returned AI-2 QS modul 9, TbMetRS inhib -1, bovine MsrA act -3, MsrA inhibitor 1, AHR activator 13 and HTR2A ag -4.
CC(C)=CC(=O)OCC(=O)Nc1cccc([N+](=O)[O-])c1 was read as AI-2 QS modul -89*, TbMetRS inhib 0, bovine MsrA act -4, MsrA inhibitor 0, AHR activator -3, HTR2A ag 0, JMH597 growth 11, BB721 const-QS lum 95*, BB721 growth 4 and JMH597 AI-2 mod 97*.
CCOC(=O)N[C@H](C(=O)N1CCC[C@H]1C(=O)NC1CCCC1)c1ccccc1 was read as MsrA inhibitor 0.
For COC(=O)c1cccc(NC(=O)CN2C(=O)c3ccccc3C2=O)c1 the results were AI-2 QS modul -97*, TbMetRS inhib -2, bovine MsrA act -13, MsrA inhibitor -1, AHR activator 1, HTR2A ag 1, JMH597 growth 0, BB721 const-QS lum 100*, BB721 growth -5 and JMH597 AI-2 mod 100*.
For O=C(Nc1cnn(Cc2ccc(F)cc2)c1)c1cnccn1 the results were AI-2 QS modul -95*, TbMetRS inhib -1, bovine MsrA act -1, MsrA inhibitor 1, AHR activator 7, HTR2A ag 4, JMH597 growth 5, BB721 const-QS lum 98*, BB721 growth 2 and JMH597 AI-2 mod 98*.
O=C1NN=C(c2ccc(Br)cc2)CC1c1ccc(Cl)cc1 (stereo not drawn) was read as AI-2 QS modul -84*, TbMetRS inhib -2, bovine MsrA act -8, MsrA inhibitor 1, AHR activator 9, HTR2A ag 6, JMH597 growth 4, BB721 const-QS lum 98*, BB721 growth 12 and JMH597 AI-2 mod 97*.
CC(=O)C1=CCC(c2cccc(Cl)c2)N(S(=O)(=O)c2ccc(C)cc2)C1 (stereo not drawn) was read as TbMetRS inhib 0, bovine MsrA act -1, MsrA inhibitor -1 and HTR2A ag -5.
`COc1ccc(NC(=O)Cc2nnc(SCC(=O)Nc3ccccc3)n2C)cc1` gave AI-2 QS modul inconclusive, TbMetRS inhib 0, bovine MsrA act -5, MsrA inhibitor -1, AHR activator -3, HTR2A ag -3, JMH597 growth 0, BB721 const-QS lum 2, BB721 growth 0 and JMH597 AI-2 mod 1.
O=C(Nc1ccc(Oc2cccc3ccccc23)cc1)c1ccco1 was read as AI-2 QS modul -88*, TbMetRS inhib 0, bovine MsrA act -7, MsrA inhibitor 2, AHR activator -16, HTR2A ag -3, JMH597 growth 32, BB721 const-QS lum 95*, BB721 growth 45 and JMH597 AI-2 mod 93*.
For O=C(COc1ncnc2ccccc12)Nc1ccc(Cl)c([N+](=O)[O-])c1 the results were AI-2 QS modul -97*, TbMetRS inhib 2, bovine MsrA act -4, MsrA inhibitor 0, AHR activator 2, HTR2A ag 1, JMH597 growth -21, BB721 const-QS lum 100*, BB721 growth -10 and JMH597 AI-2 mod 100*.
Screening O=C(CO/N=C/c1ccc2c(c1)OCO2)Nc1cccc(Br)c1 returned AI-2 QS modul -89*, TbMetRS inhib -1, bovine MsrA act -4, MsrA inhibitor 1, AHR activator 4, HTR2A ag 0, JMH597 growth 13, BB721 const-QS lum 98*, BB721 growth 29 and JMH597 AI-2 mod 98*.
Screening CC(C)CC1(C)NC(=O)N(CC(=O)Nc2ccc3c(c2)CCC3)C1=O (stereo not drawn) returned AI-2 QS modul -85*, TbMetRS inhib -1, bovine MsrA act -9, MsrA inhibitor 1, AHR activator 10, HTR2A ag 2, JMH597 growth 2, BB721 const-QS lum 90*, BB721 growth -11 and JMH597 AI-2 mod 94*.
Screening O=C(CN1C(=O)NC2(CCc3ccccc32)C1=O)Nc1ccc(N2CCOCC2)cc1 (stereo not drawn) returned AI-2 QS modul -89*, TbMetRS inhib -1, bovine MsrA act -12, MsrA inhibitor 1, AHR activator 17, HTR2A ag 2, JMH597 growth 7, BB721 const-QS lum 88*, BB721 growth 9 and JMH597 AI-2 mod 93*.
`O=C(OC1CCCCC1)c1ccc(NC(=O)c2ccco2)cc1` gave AI-2 QS modul -79*, TbMetRS inhib 0, bovine MsrA act -4, MsrA inhibitor 0, AHR activator -10, HTR2A ag -2, JMH597 growth 25, BB721 const-QS lum 85*, BB721 growth inconclusive and JMH597 AI-2 mod 90*.
For O=S1(=O)N[C@H](Cc2ccccc2)COc2cccc(NCCO)c21 the results were MsrA inhibitor 0.
For O=C(NCCc1ccc(F)cc1)Nc1ccc2c(c1)OCO2 the results were AI-2 QS modul 13, TbMetRS inhib 0, bovine MsrA act -3, MsrA inhibitor -2, AHR activator 41 and HTR2A ag -3.
For COc1ccc(CNC(=O)Nc2cccc(Cl)c2)cc1 the results were AI-2 QS modul -94*, TbMetRS inhib 0, bovine MsrA act -5, HTR2A ag -3, JMH597 growth 0, BB721 const-QS lum 97*, BB721 growth 14 and JMH597 AI-2 mod 98*.
